Source: ChEMBL document CHEMBL3272128, “Antileukemic activity of derivatives of 1-phenyl-2,5-dimethyl-3,4-bis(hydroxymethyl)pyrrole bis(N-methylcarbamate)” (J Med Chem, 1977)

Assays:
P388 [1] = assay: Antileukemic activity against mouse P388 cells allografted in male CDF1 mouse assessed as tumor growth inhibition at 12.5 mg/kg, ip using saline as vehicle total 9 daily doses started 24 hrs after tumor inoculation; type: functional; details: route intraperitoneal
Summary of the method: (§1)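 P388 ascitic fluid was given ip to male CDF1 mice. Treatment was ip in saline, nine daily doses from 24 h post-inoculation. Median survival time was expressed as % T/C, and % T/C > 125 was considered significant.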

P388 [2] = assay: Antileukemic activity against mouse P388 cells allografted in male CDF1 mouse assessed as tumor growth inhibition at 25 mg/kg, ip using saline as vehicle total 9 daily doses started 24 hrs after tumor inoculation; type: functional; details: route intraperitoneal; summary of the method: as §1
Mus musculus [3] = assay: Toxicity in male CDF1 mouse allografted with mouse P388 cells assessed as survivors on day 5 at 50 mg/kg, ip using saline as vehicle; type: organism-based; set-up: dose 50 mg/kg, route intraperitoneal; details: in vivo
Summary of the method: (§2)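 P388 leukemia ascitic fluid was implanted ip into male CDF1 mice. Compound was given ip in saline vehicle as nine daily doses, starting 24 h post-inoculation. Survivor counts were taken on day 5.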

Mus musculus [4] = assay: Toxicity in male CDF1 mouse allografted with mouse P388 cells assessed as survivors on day 5 at 12.5 mg/kg, ip using saline as vehicle; type: organism-based; set-up: dose 12.5 mg/kg, route intraperitoneal; details: in vivo; summary of the method: as §2
P388 [5] = assay: Antileukemic activity against mouse P388 cells allografted in male CDF1 mouse assessed as change in body weight at 12.5 mg/kg, ip using saline as vehicle total 9 daily doses started 24 hrs after tumor inoculation; type: functional; details: route intraperitoneal
Summary of the method: (§3)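 In male CDF1 mice bearing ip-inoculated P388 ascitic fluid, drug was given ip in saline vehicle, once daily for nine doses starting 24 h after inoculation. Body weight difference, treated minus control (g), was recorded on day 5.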

P388 [6] = assay: Antileukemic activity against mouse P388 cells allografted in male CDF1 mouse assessed as change in body weight at 25 mg/kg, ip using saline as vehicle total 9 daily doses started 24 hrs after tumor inoculation; type: functional; details: route intraperitoneal; summary of the method: as §3
P388 [7] = assay: Antileukemic activity against mouse P388 cells allografted in male CDF1 mouse assessed as tumor growth inhibition at 50 mg/kg, ip using saline as vehicle total 9 daily doses started 24 hrs after tumor inoculation; type: functional; details: route intraperitoneal; summary of the method: as §1
P388 [8] = assay: Antileukemic activity against mouse P388 cells allografted in male CDF1 mouse assessed as change in body weight at 50 mg/kg, ip using saline as vehicle total 9 daily doses started 24 hrs after tumor inoculation; type: functional; details: route intraperitoneal; summary of the method: as §3
Mus musculus [9] = assay: Toxicity in male CDF1 mouse allografted with mouse P388 cells assessed as survivors on day 5 at 25 mg/kg, ip using saline as vehicle; type: organism-based; set-up: dose 25 mg/kg, route intraperitoneal; details: in vivo; summary of the method: as §2
P388 [10] = assay: Antileukemic activity against mouse P388 cells allografted in male CDF1 mouse assessed as change in body weight at 50 mg/kg, ip using hydroxypropylcellulose suspension total 9 daily doses started 24 hrs after tumor inoculation; type: functional; details: route intraperitoneal
Summary of the method: (§4)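 Male CDF1 mice were inoculated ip with P388 ascitic fluid. Compound was given ip as a Flucel (hydroxypropylcellulose) suspension, nine daily doses from 24 h after inoculation. Animal weight difference (T − C, g) was recorded on the fifth day.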

Mus musculus [11] = assay: Toxicity in male CDF1 mouse allografted with mouse P388 cells assessed as survivors on day 5 at 12.5 mg/kg, ip using hydroxypropylcellulose suspension; type: organism-based; set-up: dose 12.5 mg/kg, route intraperitoneal; details: in vivo
Summary of the method: (§5)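 Male CDF1 mice received an ip inoculation of P388 leukemia ascitic fluid. Dosing was ip in a hydroxypropylcellulose (Flucel) suspension, once daily for nine days, beginning 24 h after tumor implantation. Toxicity was scored as survivors recorded on the fifth day.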

P388 [12] = assay: Antileukemic activity against mouse P388 cells allografted in male CDF1 mouse assessed as change in body weight at 25 mg/kg, ip using hydroxypropylcellulose suspension total 9 daily doses started 24 hrs after tumor inoculation; type: functional; details: route intraperitoneal; summary of the method: as §4
P388 [13] = assay: Antileukemic activity against mouse P388 cells allografted in male CDF1 mouse assessed as tumor growth inhibition at 50 mg/kg, ip using hydroxypropylcellulose suspension total 9 daily doses started 24 hrs after tumor inoculation; type: functional; details: route intraperitoneal
Summary of the method: (§6)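 Male CDF1 mice received P388 ascitic fluid ip, then ip doses in Flucel (hydroxypropylcellulose) suspension, nine daily, beginning 24 h after inoculation. Efficacy was median survival time as % T/C; values > 125 were considered significant.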

P388 [14] = assay: Antileukemic activity against mouse P388 cells allografted in male CDF1 mouse assessed as change in body weight at 12.5 mg/kg, ip using hydroxypropylcellulose suspension total 9 daily doses started 24 hrs after tumor inoculation; type: functional; details: route intraperitoneal; summary of the method: as §4
P388 [15] = assay: Antileukemic activity against mouse P388 cells allografted in male CDF1 mouse assessed as tumor growth inhibition at 25 mg/kg, ip using hydroxypropylcellulose suspension total 9 daily doses started 24 hrs after tumor inoculation; type: functional; details: route intraperitoneal; summary of the method: as §6
P388 [16] = assay: Antileukemic activity against mouse P388 cells allografted in male CDF1 mouse assessed as tumor growth inhibition at 12.5 mg/kg, ip using hydroxypropylcellulose suspension total 9 daily doses started 24 hrs after tumor inoculation; type: functional; details: route intraperitoneal; summary of the method: as §6
Mus musculus [17] = assay: Toxicity in male CDF1 mouse allografted with mouse P388 cells assessed as survivors on day 5 at 25 mg/kg, ip using hydroxypropylcellulose suspension; type: organism-based; set-up: dose 25 mg/kg, route intraperitoneal; details: in vivo; summary of the method: as §5
P388 [18] = assay: Antileukemic activity against mouse P388 cells allografted in female CDF1 mouse assessed as tumor growth inhibition at 25 mg/kg, ip using hydroxypropylcellulose suspension total 9 daily doses started 24 hrs after tumor inoculation; type: functional; details: route intraperitoneal
Summary of the method: (§7)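 P388 ascitic fluid was inoculated ip into female CDF1 mice. Dosing was ip in a Flucel (hydroxypropylcellulose) suspension, given daily for nine doses beginning 24 h post-inoculation. Activity was median survival time expressed as % T/C, with % T/C > 125 taken as significant.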

Mus musculus [19] = assay: Toxicity in female CDF1 mouse allografted with mouse P388 cells assessed as survivors on day 5 at 25 mg/kg, ip using hydroxypropylcellulose suspension; type: organism-based; set-up: dose 25 mg/kg, route intraperitoneal; details: in vivo
Summary of the method: (§8)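 Female CDF1 mice were inoculated ip with P388 leukemia ascitic fluid. Test agent was suspended in hydroxypropylcellulose (Flucel) and given ip as nine daily doses, starting 24 h after tumor inoculation. Survivors were counted on day 5 as the toxicity read-out.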

P388 [20] = assay: Antileukemic activity against mouse P388 cells allografted in female CDF1 mouse assessed as change in body weight at 100 mg/kg, ip using hydroxypropylcellulose suspension total 9 daily doses started 24 hrs after tumor inoculation; type: functional; details: route intraperitoneal
Summary of the method: (§9)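 Female CDF1 mice got P388 ascitic fluid ip. Test agent was given ip as a Flucel (hydroxypropylcellulose) suspension, nine daily doses starting 24 h after tumor inoculation. Read-out was the treated minus control animal weight difference (T − C, g), recorded on day 5.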

Mus musculus [21] = assay: Toxicity in female CDF1 mouse allografted with mouse P388 cells assessed as survivors on day 5 at 50 mg/kg, ip using hydroxypropylcellulose suspension; type: organism-based; set-up: dose 50 mg/kg, route intraperitoneal; details: in vivo; summary of the method: as §8
P388 [22] = assay: Antileukemic activity against mouse P388 cells allografted in female CDF1 mouse assessed as change in body weight at 200 mg/kg, ip using hydroxypropylcellulose suspension total 9 daily doses started 24 hrs after tumor inoculation; type: functional; details: route intraperitoneal; summary of the method: as §9
P388 [23] = assay: Antileukemic activity against mouse P388 cells allografted in female CDF1 mouse assessed as change in body weight at 50 mg/kg, ip using hydroxypropylcellulose suspension total 9 daily doses started 24 hrs after tumor inoculation; type: functional; details: route intraperitoneal; summary of the method: as §9
P388 [24] = assay: Antileukemic activity against mouse P388 cells allografted in female CDF1 mouse assessed as tumor growth inhibition at 100 mg/kg, ip using hydroxypropylcellulose suspension total 9 daily doses started 24 hrs after tumor inoculation; type: functional; details: route intraperitoneal; summary of the method: as §7
P388 [25] = assay: Antileukemic activity against mouse P388 cells allografted in female CDF1 mouse assessed as tumor growth inhibition at 200 mg/kg, ip using hydroxypropylcellulose suspension total 9 daily doses started 24 hrs after tumor inoculation; type: functional; details: route intraperitoneal; summary of the method: as §7
Mus musculus [26] = assay: Toxicity in female CDF1 mouse allografted with mouse P388 cells assessed as survivors on day 5 at 200 mg/kg, ip using hydroxypropylcellulose suspension; type: organism-based; set-up: dose 200 mg/kg, route intraperitoneal; details: in vivo; summary of the method: as §8
P388 [27] = assay: Antileukemic activity against mouse P388 cells allografted in female CDF1 mouse assessed as change in body weight at 6.25 mg/kg, ip using hydroxypropylcellulose suspension total 9 daily doses started 24 hrs after tumor inoculation; type: functional; details: route intraperitoneal; summary of the method: as §9
P388 [28] = assay: Antileukemic activity against mouse P388 cells allografted in female CDF1 mouse assessed as tumor growth inhibition at 50 mg/kg, ip using hydroxypropylcellulose suspension total 9 daily doses started 24 hrs after tumor inoculation; type: functional; details: route intraperitoneal; summary of the method: as §7
P388 [29] = assay: Antileukemic activity against mouse P388 cells allografted in female CDF1 mouse assessed as change in body weight at 25 mg/kg, ip using hydroxypropylcellulose suspension total 9 daily doses started 24 hrs after tumor inoculation; type: functional; details: route intraperitoneal; summary of the method: as §9
Mus musculus [30] = assay: Toxicity in male CDF1 mouse allografted with mouse P388 cells assessed as survivors on day 5 at 50 mg/kg, ip using hydroxypropylcellulose suspension; type: organism-based; set-up: dose 50 mg/kg, route intraperitoneal; details: in vivo; summary of the method: as §5

SMILES | Activity (P388 [10]) [g] | Activity (Mus musculus [11]) | Activity (P388 [12]) [g] | T/C (P388 [13]) [%] | Activity (P388 [14]) [g] | T/C (P388 [15]) [%] | T/C (P388 [16]) [%] | Activity (Mus musculus [17]) | other results
CNC(=O)OCc1c(COC(=O)NC)c(C)n(-c2ccc(Cl)c(Cl)c2)c1C |  |  |  |  |  |  |  |  | T/C (P388 [1]): 160%; T/C (P388 [2]): 148%; Activity (Mus musculus [3]): Non-toxic; Activity (Mus musculus [4]): Non-toxic; Activity (P388 [5]): -1.5 g; Activity (P388 [6]): -2.9 g; T/C (P388 [7]): 84%; Activity (P388 [8]): -2.6 g; Activity (Mus musculus [9]): Non-toxic
COc1ccc(-n2c(C)c(COC(C)=O)c(COC(C)=O)c2C)cc1 | -3.2 | Non-toxic | -3.8 | 75 | -1.6 | 95 | 157 | Non-toxic | 
CNC(=O)OCc1c(COC(=O)NC)c(C)n(-c2ccc(Cl)cc2)c1C |  |  |  |  |  |  |  |  | T/C (P388 [1]): 145%; T/C (P388 [2]): 142%; Activity (Mus musculus [4]): Non-toxic; Activity (P388 [5]): -1.3 g; Activity (P388 [6]): -3.8 g; T/C (P388 [7]): 80%; Activity (P388 [8]): -2.9 g; Activity (Mus musculus [9]): Non-toxic
CCCCc1ccc(-n2c(C)c(COC(=O)NC)c(COC(=O)NC)c2C)cc1 | -4.9 | Non-toxic | -4.1 | 65 | -3.1 | 152 | 190 | Non-toxic | 
CNC(=O)OCc1c(COC(=O)NC)c(C)n(-c2ccccc2)c1C |  |  | -1.7 |  | -1.3 | 148 | 145 | Non-toxic | T/C (P388 [18]): 127%; Activity (Mus musculus [19]): Non-toxic; Activity (P388 [20]): -2.1 g; Activity (Mus musculus [21]): Non-toxic; Activity (P388 [22]): -1.5 g; Activity (P388 [23]): -2 g; T/C (P388 [24]): <50%; T/C (P388 [25]): <50%; Activity (Mus musculus [26]): Toxic; Activity (P388 [27]): -2.1 g; T/C (P388 [28]): <50%; Activity (P388 [29]): -1.6 g
CCOc1ccc(-n2c(C)c(COC(=O)NC)c(COC(=O)NC)c2C)cc1 | -3.8 | Non-toxic | -3.4 | 90 | -3 | 150 | 152 | Non-toxic | 
CNC(=O)OCc1c(COC(=O)NC)c(C)n(-c2ccc(F)cc2)c1C | -2.6 | Non-toxic | -2.1 | 133 | -2.6 | 155 | 142 | Non-toxic | Activity (Mus musculus [30]): Non-toxic
CNC(=O)OCc1c(COC(=O)NC)c(C)n(-c2ccc(OC)cc2)c1C | -0.5 | Non-toxic | -2.4 | 171 | -2.6 | 142 | 152 | Non-toxic | Activity (Mus musculus [30]): Non-toxic
CNC(=O)OCc1c(COC(=O)NC)c(C)n(-c2ccc(C)cc2)c1C | -2.6 | Non-toxic | -2.3 | 133 | -2.5 | 136 | 142 | Non-toxic | Activity (Mus musculus [30]): Non-toxic
CNC(=O)OCc1c(COC(=O)NC)c(C)n(-c2ccc(Br)cc2)c1C | -4.9 | Non-toxic | -3.9 | 88 | -2 | 142 | 152 | Non-toxic | 
CNC(=O)OCc1c(COC(=O)NC)c(C)n(-c2ccc3c(c2)OCO3)c1C | -3.4 | Non-toxic | -1.6 | <50 | -1.1 | 146 | 132 | Non-toxic | 
